In ChEMBL document CHEMBL2057145, “Development of novel antibacterial agents against methicillin-resistant Staphylococcus aureus” (Bioorg Med Chem, 2012):
≈ marks a conversion by molar mass, not a printed value.

Tests used:
Staphylococcus aureus [1] = assay: Bactericidal activity against Staphylococcus aureus ATCC 29213 assessed as decrease in bacterial count at 8 times compound MIC after 24 hrs by time-kill assay; type: functional; design: scale not given: the % may be the effect or the level left
Outline: (§1)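 S. aureus ATCC 29213 at 5 × 10⁵ CFU/mL in CAMHB exposed to test agents at 2-, 4- and 8-fold MIC, in triplicate. DMSO-matched medium served as control. At successive times, aliquots serially diluted in PBS and plated on LB agar (37 °C, 16 h). Counts given as CFU/mL, mean ± SD (n = 3); 99.9% killing used as reference.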

[2] = Selectivity ratio of IC50 for human HT-29 cells to MIC for Staphylococcus aureus ATCC 29213; type: functional
Outline: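 Ratio of HT-29 IC50 (MTT assay, 24 h exposure) to MIC against S. aureus ATCC 29213 (CLSI broth microdilution, 24 h, 37 °C).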

[3] = tested on: Staphylococcus epidermidis; assay: Antibacterial activity against Staphylococcus epidermidis ATCC 35984 after 24 hrs by broth microdilution method; type: functional; conditions: RP62A
Staphylococcus aureus [4] = assay: Bactericidal activity against Staphylococcus aureus ATCC 29213 assessed as decrease in bacterial count at 2 to 8 times compound MIC by time-kill assay; type: functional, organism-based; conditions: TDE = time-dependent effect; outline: as §1
Mus musculus [5] = assay: Toxicity in C57BL/6 mouse infected with methicillin-resistant Staphylococcus aureus ATCC 33592 assessed as weight loss at 30 mg/kg, ip administered 1 hr post infection measured on day 1 post infection; type: organism-based; design: dose 30 mg/kg, route intraperitoneal; conditions: in vivo
Outline: (§2)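 Female C57BL/6 mice, N = 5 per group, were infected ip with a 100% lethal dose of MRSA, 7 × 10⁷ CFU in 0.3 ml PBS. At 1 h they received one ip dose of 30 mg/kg in vehicle (40% PEG-400, 10% […], 10% DMSO in normal saline). Body weight and morbidity were recorded daily for 7 days. Mice were sacrificed on significant morbidity, including 20% weight loss.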

HT-29 = assay: Antiproliferative activity against human HT-29 cells after 24 hrs by MTT assay; type: cell-based; conditions: HT-29, 24 h
Outline: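 HT-29 human colon adenocarcinoma cells seeded at 1 × 10⁴ cells/well in RPMI 1640 with 10% FBS and 10 µg/mL gentamicin, left overnight at 37 °C, 5% CO₂. Medium then replaced with medium holding test agents (final DMSO 0.1%; DMSO-only controls), at least 6 wells per condition, for 24 h. Viability read by MTT (0.5 mg/mL, 2 h, 37 °C), DMSO solubilization, absorbance 570 nm.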

[6] = tested on: Staphylococcus intermedius; assay: Antibacterial activity against Staphylococcus intermedius ATCC 29663 after 24 hrs by broth microdilution method; type: functional; conditions: ATCC 29663, 24 h
Mus musculus [7] = assay: Toxicity in C57BL/6 mouse infected with methicillin-resistant Staphylococcus aureus ATCC 33592 assessed as weight loss at 30 mg/kg, ip administered 1 hr post infection measured on day 3 to 6 post infection; type: organism-based; design: dose 30 mg/kg, route intraperitoneal; conditions: in vivo; outline: as §2
Staphylococcus aureus [8] = assay: Antibacterial activity against methicillin-resistant Staphylococcus aureus ATCC 33592 infected in C57BL/6 mouse assessed as mouse survival time at 30 mg/kg, ip administered 1 hr post infection; type: functional; conditions: route intraperitoneal; outline: as §2
Mus musculus [9] = assay: Toxicity in C57BL/6 mouse infected with methicillin-resistant Staphylococcus aureus ATCC 33592 assessed as mortality at 30 mg/kg, ip administered 1 hr post infection; type: organism-based; design: dose 30 mg/kg, route intraperitoneal; conditions: in vivo; outline: as §2
[10] = tested on: Staphylococcus lugdunensis; assay: Antibacterial activity against Staphylococcus lugdunensis isolate NTUH after 24 hrs by broth microdilution method; type: functional
Staphylococcus aureus [11] = assay: Antibacterial activity against Staphylococcus aureus ATCC 29213 after 24 hrs by broth microdilution method; type: functional; conditions: ATCC 29213, 24 h
Staphylococcus aureus [12] = assay: Antibacterial activity against methicillin-resistant Staphylococcus aureus ATCC 33592 after 24 hrs by broth microdilution method; type: functional; conditions: ATCC 33592, 24 h
Outline: (§3)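 CLSI broth microdilution. Bacteria grown overnight on LB agar, suspended in PBS, then exposed to test agents at 0.25 to 64 µg/mL in triplicate. Incubation 37 °C for 24 h. MIC is the lowest concentration with no visible bacterial growth. DMSO stocks diluted in culture medium to a final DMSO of 0.1%.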

Staphylococcus aureus [13] = assay: Antibacterial activity against Staphylococcus aureus assessed as log decrease in bacterial CFU at 32 ug/ml after 24 hrs; type: functional
[14] = tested on: Staphylococcus epidermidis; assay: Antibacterial activity against Staphylococcus epidermidis ATCC 12228 after 24 hrs by broth microdilution method; type: functional; conditions: ATCC 12228, 24 h
Staphylococcus aureus [15] = assay: Antibacterial activity against methicillin-resistant Staphylococcus aureus expressing […] subtype VT after 24 hrs by broth microdilution method; type: functional; outline: as §3
Staphylococcus aureus [16] = assay: Antibacterial activity against methicillin-resistant Staphylococcus aureus ATCC 49476 after 24 hrs by broth microdilution method; conditions: ATCC 49476, 24 h
Staphylococcus aureus [17] = assay: Antibacterial activity against Staphylococcus aureus ATCC 12598 after 24 hrs by broth microdilution method; type: functional; conditions: ATCC 12598, 24 h
Outline: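 CLSI broth microdilution. Incubation 37 °C for 24 h. MIC is the lowest concentration with no visible bacterial growth. DMSO stocks diluted in culture medium to a final DMSO of 0.1%.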

[18] = tested on: Staphylococcus saprophyticus; assay: Antibacterial activity against Staphylococcus saprophyticus ATCC 15305 after 24 hrs by broth microdilution method; type: functional; conditions: ATCC 15305, 24 h
Staphylococcus hominis = assay: Antibacterial activity against Staphylococcus hominis ATCC 27844 after 24 hrs by broth microdilution method; type: functional; conditions: ATCC 27844, 24 h
[19] = tested on: Staphylococcus haemolyticus; assay: Antibacterial activity against Staphylococcus haemolyticus ATCC 29970 after 24 hrs by broth microdilution method; type: functional; conditions: ATCC 29970, 24 h

MIC [3] | SMILES | Ratio [2] | IC50 (HT-29) | MIC [6] | MIC [10] | MIC (Staphylococcus aureus [11]) | MIC (Staphylococcus aureus [12]) | MIC (Staphylococcus aureus [15]) | MIC (Staphylococcus aureus [16]) | also measured
 | NS(=O)(=O)Nc1ccc(-n2nc(C(F)(F)F)cc2-c2ccc3ccccc3c2)cc1 | 19 |  | 2 mg/L (≈ 4.63 µM) | 4 mg/L (≈ 9.25 µM) | 1 mg/L (≈ 2.31 µM) |  |  |  | 
 | Cc1ccc(-c2ccc(-c3cc(C(F)(F)F)nn3-c3ccc(NS(N)(=O)=O)cc3)cc2)cc1 | 9 |  | 2 mg/L (≈ 4.23 µM) | 2 mg/L (≈ 4.23 µM) | 1 mg/L (≈ 2.12 µM) | 1 mg/L (≈ 2.12 µM) | 1 mg/L (≈ 2.12 µM) | 1 mg/L (≈ 2.12 µM) | MIC [14]: 1 mg/L (≈ 2.12 µM); MIC (Staphylococcus aureus [17]): 1 mg/L (≈ 2.12 µM)
 | NS(=O)(=O)Nc1ccc(-n2nc(C(F)(F)F)cc2-c2ccc3cc4ccccc4cc3c2)cc1 | 2.8 | 11 mg/L (≈ 22.8 µM) | 4 mg/L (≈ 8.29 µM) | 4 mg/L (≈ 8.29 µM) |  | 2 mg/L (≈ 4.15 µM) | 2 mg/L (≈ 4.15 µM) | 2 mg/L (≈ 4.15 µM) | MIC [14]: 2 mg/L (≈ 4.15 µM); MIC [18]: 8 mg/L (≈ 16.6 µM); MIC (Staphylococcus hominis): 2 mg/L (≈ 4.15 µM); MIC [19]: 16 mg/L (≈ 33.2 µM)
4 mg/L (≈ 7.24 µM) | NCCCC[C@@H](N)C(=O)Nc1ccc(-n2nc(C(F)(F)F)cc2-c2ccc3c(c2)Nc2ccccc2S3)cc1 | 4.4 | 17.5 mg/L (≈ 31.7 µM) |  |  | 4 mg/L (≈ 7.24 µM) |  |  |  | 
 | NS(=O)(=O)Nc1ccc(-n2nc(C(F)(F)F)cc2-c2ccc(-c3ccc(Br)cc3)cc2)cc1 | 10 |  | 2 mg/L (≈ 3.72 µM) | 2 mg/L (≈ 3.72 µM) | 1 mg/L (≈ 1.86 µM) | 1 mg/L (≈ 1.86 µM) | 1 mg/L (≈ 1.86 µM) | 1 mg/L (≈ 1.86 µM) | MIC [14]: 1 mg/L (≈ 1.86 µM); MIC (Staphylococcus aureus [17]): 1 mg/L (≈ 1.86 µM)
 | NCCCC[C@H](N)C(=O)Nc1ccc(-n2nc(C(F)(F)F)cc2-c2ccc3c(ccc4ccccc43)c2)cc1 | 4.9 | 19.5 mg/L (≈ 36.7 µM) |  |  |  |  |  |  | 
4 mg/L (≈ 8.69 µM) | NCC(=O)Nc1ccc(-n2nc(C(F)(F)F)cc2-c2ccc3c(ccc4ccccc43)c2)cc1 [AR-12] | 0.9 |  |  |  | 4 mg/L (≈ 8.69 µM) |  |  |  | 
 | NS(=O)(=O)Nc1ccc(-n2nc(C(F)(F)F)cc2-c2ccc(-c3ccccc3)cc2)cc1 | 16 |  | 2 mg/L (≈ 4.36 µM) | 2 mg/L (≈ 4.36 µM) | 1 mg/L (≈ 2.18 µM) | 1 mg/L (≈ 2.18 µM) | 1 mg/L (≈ 2.18 µM) | 1 mg/L (≈ 2.18 µM) | MIC (Staphylococcus aureus [17]): 1 mg/L (≈ 2.18 µM)
4 mg/L (≈ 8.31 µM) | NCC(=O)Nc1ccc(-n2nc(C(F)(F)F)cc2-c2ccc3c(c2)Nc2ccccc2S3)cc1 | 1.6 |  |  |  | 4 mg/L (≈ 8.31 µM) |  |  |  | 
4 mg/L (≈ 8.88 µM) | NCC(=O)Nc1ccc(-n2nc(C(F)(F)F)cc2-c2ccc3c(c2)oc2ccccc23)cc1 | 1.6 | 6.5 mg/L (≈ 14.4 µM) |  |  | 4 mg/L (≈ 8.88 µM) |  |  |  | 

SMILES | MIC [3] | Ratio [2] | IC50 (HT-29) | MIC [6] | MIC [10] | MIC (Staphylococcus aureus [11]) | MIC (Staphylococcus aureus [12]) | MIC (Staphylococcus aureus [15]) | MIC (Staphylococcus aureus [16]) | also measured
NS(=O)(=O)Nc1ccc(-n2nc(C(F)(F)F)cc2-c2c3ccccc3cc3ccccc23)cc1 | 1 mg/L (≈ 2.07 µM) | 40 | 20 mg/L (≈ 41.5 µM) | 0.5 mg/L (≈ 1.04 µM) | 4 mg/L (≈ 8.29 µM) |  |  |  |  | Activity (Staphylococcus aureus [1]): 99.99%; Activity (Staphylococcus aureus [4]): tde; Activity (Mus musculus [5]): Toxic; Activity (Mus musculus [7]): Non-toxic; Survival (Staphylococcus aureus [8]): 7 days; Activity (Mus musculus [9]): Toxic
NC(=O)c1ccc(-n2nc(C(F)(F)F)cc2-c2c3ccccc3cc3ccccc23)cc1 | 2 mg/L (≈ 4.64 µM) | 6 | 12 mg/L (≈ 27.8 µM) | 4 mg/L (≈ 9.27 µM) | 4 mg/L (≈ 9.27 µM) | 2 mg/L (≈ 4.64 µM) | 4 mg/L (≈ 9.27 µM) |  |  | Activity (Staphylococcus aureus [1]): 99.14%; Activity (Staphylococcus aureus [4]): tde
Cc1ccc(-c2cc(C(F)(F)F)nn2-c2ccc(S(N)(=O)=O)cc2)cc1 [CELECOXIB] | 16 mg/L (≈ 42 µM) | 0.6 | 18 mg/L (≈ 47.2 µM) |  |  | 32 mg/L (≈ 83.9 µM) |  |  |  | FC (Staphylococcus aureus [13]): 6
